Reference: ChEMBL document CHEMBL1921795, “Discovery, synthesis, and structure-activity relationship development of a series of N-4-(2,5-dioxopyrrolidin-1-yl)phenylpicolinamides (VU0400195, ML182): characterization of a novel positive allosteric modulator of the metabotropic glutamate receptor 4 (mGlu(4)) with oral efficacy in an …” (J Med Chem, 2011)
Active and inactive are the calls of the source.

Assays:
[1] = target: Metabotropic glutamate receptor 3 (Rattus norvegicus) (UniProt P31422); test: Positive allosteric modulator activity at rat mGlu3 receptor at 10 uM by thallium flux assay
Method in brief: (§1)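 HEK-293 cells co-expressing rat mGlu2, 3, 7 or 8 with GIRK channels, thallium flux read-out. Compound at 10 µM added, then 2.5 min later a full concentration-response of glutamate (L-AP4 for mGlu7). Left shift >2-fold scored as potentiation; right shift >2-fold or ≥75% drop in max response scored as antagonism.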

[2] = target: Metabotropic glutamate receptor 1 (Rattus norvegicus) (UniProt P23385); test: Positive allosteric modulator activity at rat mGlu1 receptor expressed in human HEK293 at 10 uM by calcium mobilization assay; type: functional, cell-based
Method in brief: (§2)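 HEK cells expressing rat mGlu1 (plated 15,000 cells/well in DMEM, 10% dialyzed FBS, 20 mM HEPES). Fluo-4 calcium mobilization. Compound at 10 µM added, then 2.5 min later a full glutamate concentration-response. Left shift >2-fold scored as potentiation; right shift >2-fold or ≥75% drop in max response scored as antagonism.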

[3] = system: Rattus norvegicus; test: Reversal of haloperidol-induced catalepsy in Sprague-Dawley rat at 0.1 to 30 mg/kg, po administered 60 mins after haloperidol-challenge measured after 30 mins; type: functional, organism-based
Method in brief: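 Male Sprague-Dawley rats (275–300 g). Haloperidol 0.75 mg/kg i.p. (in 8.5% lactic acid, pH 6) given 60 min before oral compound (0.1–56.6 mg/kg) or vehicle (10% Tween 80). Catalepsy tested 30 min later: forepaws placed on a horizontal bar 6 cm high; latency to remove paws timed, 30 s cutoff.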

[4] = target: Metabotropic glutamate receptor 3 (Rattus norvegicus) (UniProt P31422); test: Activity at rat mGlu3 at 10 uM by thallium flux assay; method in brief: as §1
[5] = target: Metabotropic glutamate receptor 4 (Rattus norvegicus) (UniProt P31423); test: Positive allosteric modulation of rat mGlu4 receptor assessed as potentiation of glutamate-induced thallium flux relative to (-)-PHCCC; set-up: concentration or dose not given beside the values
[6] = target: Metabotropic glutamate receptor 7 (Rattus norvegicus) (UniProt P35400); test: Positive allosteric modulator activity at rat mGlu7 receptor assessed as potentiation of glutamate-induced thallium flux at 10 uM relative to (-)-PHCCC
[7] = target: Metabotropic glutamate receptor 2 (Rattus norvegicus) (UniProt P31421); test: Antagonist activity at rat mGlu2 at 10 uM by thallium flux assay; type: functional; method in brief: as §1
[8] = target: Metabotropic glutamate receptor 5 (Rattus norvegicus) (UniProt P31424); test: Antagonist activity at rat mGlu5 receptor at 10 uM by calcium mobilization assay; type: functional
Method in brief: (§3)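 HEK cells expressing rat mGlu5, calcium mobilization by double addition. 10 µM compound or vehicle was added, then a full glutamate concentration-response 2.5 min later. A left shift >2-fold was scored as potentiation. A right shift >2-fold or ≥75% loss of maximum was scored as antagonism. Mean ± SEM of three experiments in singlicate.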

[9] = target: Metabotropic glutamate receptor 2 (Rattus norvegicus) (UniProt P31421); test: Activity at rat mGlu2 at 10 uM by thallium flux assay; method in brief: as §1
[10] = target: Metabotropic glutamate receptor 7 (Rattus norvegicus) (UniProt P35400); test: Antagonist activity at rat mGlu7 receptor at 10 uM by thallium flux assay; type: functional; method in brief: as §1
[11] = target: Metabotropic glutamate receptor 3 (Rattus norvegicus) (UniProt P31422); test: Antagonist activity at rat mGlu3 at 10 uM by thallium flux assay; type: functional; method in brief: as §1
[12] = target: Metabotropic glutamate receptor 8 (Rattus norvegicus) (UniProt P70579); test: Positive allosteric modulator activity at rat mGlu8 receptor at 10 uM by thallium flux assay relative to glutamate
[13] = target: Metabotropic glutamate receptor 1 (Rattus norvegicus) (UniProt P23385); test: Activity at rat mGlu1 at 10 uM by calcium mobilization assay; type: functional; method in brief: as §2
[14] = target: T1, Metabotropic glutamate receptor 6 (Homo sapiens, UniProt O15303); test: Positive allosteric modulator activity at human mGlu6 receptor assessed as potentiation of glutamate-induced thallium flux at 10 uM relative to (-)-PHCCC
Method in brief: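 Cells expressing human mGlu6 with GIRK channels, thallium flux double-addition protocol. 10 µM compound or vehicle was added, then a full glutamate concentration-response 2.5 min later. A left shift >2-fold was scored as potentiator activity. A right shift >2-fold or max depression ≥75% was scored as antagonist activity. Mean ± SEM of three experiments in singlicate.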

[15] = target: Metabotropic glutamate receptor 8 (Rattus norvegicus) (UniProt P70579); test: Antagonist activity at rat mGlu8 receptor at 10 uM by thallium flux assay; type: functional; method in brief: as §1
[16] = target: Metabotropic glutamate receptor 8 (Rattus norvegicus) (UniProt P70579); test: Positive allosteric modulator activity at rat mGlu8 receptor at 10 uM by thallium flux assay; method in brief: as §1
[17] = target: Metabotropic glutamate receptor 1 (Rattus norvegicus) (UniProt P23385); test: Antagonist activity at rat mGlu1 at 10 uM by calcium mobilization assay; type: functional; method in brief: as §2
[18] = target: Metabotropic glutamate receptor 4 (Homo sapiens, UniProt Q14833); test: Positive allosteric modulation of human mGlu4 receptor expressed in CHO cells coexpressing Gqi5 assessed as potentiation of glutamate-induced calcium mobilization relative to (-)-PHCCC; type: functional, cell-based
Method in brief: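 CHO cells stably expressing human mGlu4 with chimeric Gqi5, plated overnight, loaded 45 min at 37 °C with 1 µM Fluo-4 AM. Compound (10-point, 1:3 dilutions) was added about 2.5 min before an EC20 glutamate, then EC80 glutamate 2 min later. Ca2+ fluorescence read at 470/540 nm. Four-parameter logistic fit.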

[19] = target: Metabotropic glutamate receptor 5 (Rattus norvegicus) (UniProt P31424); test: Positive allosteric modulation of rat mGlu5 receptor expressed in human HEK293 cells assessed as potentiation of glutamate-induced calcium mobilization at 10 uM relative to (-)-PHCCC; type: functional, cell-based; method in brief: as §3
[20] = target: T1, Metabotropic glutamate receptor 6; test: Antagonist activity at human mGlu6 receptor at 10 uM by thallium flux assay
[21] = target: Metabotropic glutamate receptor 2 (Rattus norvegicus) (UniProt P31421); test: Positive allosteric modulator activity at rat mGlu2 receptor at 10 uM by thallium flux assay; method in brief: as §1
[22] = system: Rattus norvegicus; test: Volume of distribution at steady state in Sprague-Dawley rat at 1 mg/kg, iv by LC/MS analysis; type: ADME, organism-based; set-up: dose 1 mg/kg, route intravenous; conditions: in vivo
Method in brief: (§4)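 Male Sprague-Dawley rats (n=2, 250-300 g), carotid and jugular cannulated; 1 mg/kg iv via jugular catheter in 20% DMSO/80% saline. Arterial blood from pre-dose to 24 h, EDTA plasma analysed by LC/MS/MS; noncompartmental analysis of individual profiles.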

[23] = system: Rattus norvegicus; test: Oral bioavailability in Sprague-Dawley rat at 10 mg/kg by LC/MS analysis; type: ADME, organism-based; conditions: in vivo
[24] = system: Rattus norvegicus; test: AUC (0 to 24 hrs) in Sprague-Dawley rat at 1 mg/kg, iv by LC/MS analysis; type: ADME, organism-based, Plasma; set-up: time < 24 hr, dose 1 mg/kg, route intravenous; conditions: in vivo
Method in brief: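 Male Sprague-Dawley rats (n=2, 250-300 g) with carotid artery and jugular vein catheters, acclimated about one week, fed ad libitum. Dose given through the jugular catheter in 20% DMSO/80% saline at 1 mL/kg. Carotid blood drawn pre-dose and at 2, 7, 15, 30 min and 1, 2, 4, 7, 24 h into chilled EDTA tubes. Plasma measured by LC/MS/MS; parameters from noncompartmental analysis of individual profiles.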

[25] = Half life in iv dosed Beagle dog; type: ADME, organism-based, Canis lupus familiaris; conditions: in vivo
[26] = Half life in rhesus monkey at 1 mg/kg, iv by LC/MS analysis; type: ADME, organism-based, Macaca mulatta; set-up: dose 1 mg/kg, route intravenous; conditions: in vivo
Method in brief: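 Rhesus monkeys (8-11 kg) tranquilized with ketamine 10 mg/kg im and Telazol 3 mg/kg im. Compound given iv at 1 mg/kg, blood collected, plasma analysed by LC/MS/MS (MRM, positive ESI).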

[27] = system: Rattus norvegicus; test: Half life in Sprague-Dawley rat at 1 mg/kg, iv by LC/MS analysis; type: ADME, organism-based; set-up: dose 1 mg/kg, route intravenous; conditions: in vivo; method in brief: as §4
[28] = system: Rattus norvegicus; test: AUC (0 to 24 hrs) in Sprague-Dawley rat at 10 mg/kg, po by LC/MS analysis; type: ADME, organism-based, Plasma; set-up: time < 24 hr, dose 10 mg/kg, route oral; conditions: in vivo
[29] = system: Rattus norvegicus; test: Cmax in Sprague-Dawley rat at 10 mg/kg, po by LC/MS analysis; type: ADME, organism-based; set-up: dose 10 mg/kg, route oral; conditions: in vivo

Metabotropic glutamate receptor 3 (Rattus norvegicus), sequence (P31422 23-879 limits assumed): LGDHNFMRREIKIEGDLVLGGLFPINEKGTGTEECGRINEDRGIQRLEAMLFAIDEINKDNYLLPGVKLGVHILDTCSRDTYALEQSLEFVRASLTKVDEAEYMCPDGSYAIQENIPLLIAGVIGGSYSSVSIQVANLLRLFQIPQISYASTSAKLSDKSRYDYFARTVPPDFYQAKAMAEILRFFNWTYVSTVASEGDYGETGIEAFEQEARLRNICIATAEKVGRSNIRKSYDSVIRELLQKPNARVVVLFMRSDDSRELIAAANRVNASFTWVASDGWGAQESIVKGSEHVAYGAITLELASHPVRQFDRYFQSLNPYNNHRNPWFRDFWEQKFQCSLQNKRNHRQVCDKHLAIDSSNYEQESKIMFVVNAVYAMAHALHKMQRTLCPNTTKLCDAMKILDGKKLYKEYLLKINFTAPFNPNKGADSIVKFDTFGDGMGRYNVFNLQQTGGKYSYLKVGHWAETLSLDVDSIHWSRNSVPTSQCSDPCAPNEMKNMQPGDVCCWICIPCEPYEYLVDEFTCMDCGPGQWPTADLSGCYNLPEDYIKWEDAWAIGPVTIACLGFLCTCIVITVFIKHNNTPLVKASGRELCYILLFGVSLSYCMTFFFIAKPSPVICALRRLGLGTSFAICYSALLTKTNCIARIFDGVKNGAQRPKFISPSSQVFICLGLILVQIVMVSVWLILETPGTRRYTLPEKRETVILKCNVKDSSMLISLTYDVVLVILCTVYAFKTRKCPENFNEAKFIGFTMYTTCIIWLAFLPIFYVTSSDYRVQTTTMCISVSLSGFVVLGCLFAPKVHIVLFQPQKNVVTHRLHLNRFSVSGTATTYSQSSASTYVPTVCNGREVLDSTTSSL
Metabotropic glutamate receptor 8 (Rattus norvegicus), sequence (P70579 whole entry): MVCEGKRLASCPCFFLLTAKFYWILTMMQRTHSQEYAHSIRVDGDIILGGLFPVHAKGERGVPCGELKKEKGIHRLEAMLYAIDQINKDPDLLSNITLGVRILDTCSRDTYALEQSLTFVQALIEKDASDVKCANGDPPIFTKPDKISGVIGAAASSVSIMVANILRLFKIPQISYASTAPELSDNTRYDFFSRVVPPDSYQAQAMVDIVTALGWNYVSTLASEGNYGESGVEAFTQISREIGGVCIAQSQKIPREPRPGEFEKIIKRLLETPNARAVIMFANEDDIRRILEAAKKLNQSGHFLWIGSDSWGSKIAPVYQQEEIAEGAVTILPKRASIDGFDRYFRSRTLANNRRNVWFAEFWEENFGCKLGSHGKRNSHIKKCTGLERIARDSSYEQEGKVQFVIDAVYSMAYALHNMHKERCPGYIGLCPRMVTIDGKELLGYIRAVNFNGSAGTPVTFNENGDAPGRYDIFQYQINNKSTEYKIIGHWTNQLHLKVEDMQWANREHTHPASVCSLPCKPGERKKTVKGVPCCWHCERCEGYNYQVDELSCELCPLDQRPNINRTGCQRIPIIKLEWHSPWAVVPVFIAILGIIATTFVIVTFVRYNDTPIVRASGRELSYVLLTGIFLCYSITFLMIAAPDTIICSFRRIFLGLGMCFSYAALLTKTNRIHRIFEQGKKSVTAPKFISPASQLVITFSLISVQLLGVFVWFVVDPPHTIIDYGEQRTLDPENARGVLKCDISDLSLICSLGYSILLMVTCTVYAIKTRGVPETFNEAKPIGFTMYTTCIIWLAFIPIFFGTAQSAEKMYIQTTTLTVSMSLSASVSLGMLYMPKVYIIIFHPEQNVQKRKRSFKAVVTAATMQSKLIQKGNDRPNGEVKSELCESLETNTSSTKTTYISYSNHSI
Metabotropic glutamate receptor 1 (Rattus norvegicus), sequence (P23385 19-1199 limits assumed): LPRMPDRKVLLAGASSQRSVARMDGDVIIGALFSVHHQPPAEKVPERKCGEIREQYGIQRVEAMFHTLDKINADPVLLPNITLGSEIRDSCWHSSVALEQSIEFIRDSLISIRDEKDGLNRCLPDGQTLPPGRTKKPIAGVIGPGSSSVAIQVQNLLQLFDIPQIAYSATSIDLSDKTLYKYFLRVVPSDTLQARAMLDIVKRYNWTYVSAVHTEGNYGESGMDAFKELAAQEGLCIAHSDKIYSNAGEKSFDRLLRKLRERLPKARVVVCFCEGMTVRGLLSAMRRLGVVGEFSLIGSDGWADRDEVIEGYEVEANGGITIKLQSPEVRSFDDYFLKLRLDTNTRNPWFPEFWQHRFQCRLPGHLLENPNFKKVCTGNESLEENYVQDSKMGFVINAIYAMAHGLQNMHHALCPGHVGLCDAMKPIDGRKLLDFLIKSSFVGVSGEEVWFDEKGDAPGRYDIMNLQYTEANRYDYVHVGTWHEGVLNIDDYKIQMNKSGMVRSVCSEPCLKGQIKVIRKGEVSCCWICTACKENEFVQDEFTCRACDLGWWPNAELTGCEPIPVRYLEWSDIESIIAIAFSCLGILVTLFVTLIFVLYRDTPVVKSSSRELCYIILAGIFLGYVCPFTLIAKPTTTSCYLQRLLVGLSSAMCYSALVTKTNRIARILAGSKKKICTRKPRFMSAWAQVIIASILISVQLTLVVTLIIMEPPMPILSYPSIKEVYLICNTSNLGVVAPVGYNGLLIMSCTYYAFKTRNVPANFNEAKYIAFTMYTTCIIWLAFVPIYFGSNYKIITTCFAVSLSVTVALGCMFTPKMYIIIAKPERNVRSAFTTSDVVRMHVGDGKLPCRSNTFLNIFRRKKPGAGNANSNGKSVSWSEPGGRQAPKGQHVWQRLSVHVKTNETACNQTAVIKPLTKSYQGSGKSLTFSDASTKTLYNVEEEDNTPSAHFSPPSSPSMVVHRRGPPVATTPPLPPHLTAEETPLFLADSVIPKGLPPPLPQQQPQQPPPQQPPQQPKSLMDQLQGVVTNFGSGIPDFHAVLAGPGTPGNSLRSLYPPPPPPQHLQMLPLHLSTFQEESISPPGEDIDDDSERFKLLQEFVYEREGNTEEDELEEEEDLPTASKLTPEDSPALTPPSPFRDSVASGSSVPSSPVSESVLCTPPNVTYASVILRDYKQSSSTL
Metabotropic glutamate receptor 2 (Rattus norvegicus), sequence (P31421 19-872 limits assumed): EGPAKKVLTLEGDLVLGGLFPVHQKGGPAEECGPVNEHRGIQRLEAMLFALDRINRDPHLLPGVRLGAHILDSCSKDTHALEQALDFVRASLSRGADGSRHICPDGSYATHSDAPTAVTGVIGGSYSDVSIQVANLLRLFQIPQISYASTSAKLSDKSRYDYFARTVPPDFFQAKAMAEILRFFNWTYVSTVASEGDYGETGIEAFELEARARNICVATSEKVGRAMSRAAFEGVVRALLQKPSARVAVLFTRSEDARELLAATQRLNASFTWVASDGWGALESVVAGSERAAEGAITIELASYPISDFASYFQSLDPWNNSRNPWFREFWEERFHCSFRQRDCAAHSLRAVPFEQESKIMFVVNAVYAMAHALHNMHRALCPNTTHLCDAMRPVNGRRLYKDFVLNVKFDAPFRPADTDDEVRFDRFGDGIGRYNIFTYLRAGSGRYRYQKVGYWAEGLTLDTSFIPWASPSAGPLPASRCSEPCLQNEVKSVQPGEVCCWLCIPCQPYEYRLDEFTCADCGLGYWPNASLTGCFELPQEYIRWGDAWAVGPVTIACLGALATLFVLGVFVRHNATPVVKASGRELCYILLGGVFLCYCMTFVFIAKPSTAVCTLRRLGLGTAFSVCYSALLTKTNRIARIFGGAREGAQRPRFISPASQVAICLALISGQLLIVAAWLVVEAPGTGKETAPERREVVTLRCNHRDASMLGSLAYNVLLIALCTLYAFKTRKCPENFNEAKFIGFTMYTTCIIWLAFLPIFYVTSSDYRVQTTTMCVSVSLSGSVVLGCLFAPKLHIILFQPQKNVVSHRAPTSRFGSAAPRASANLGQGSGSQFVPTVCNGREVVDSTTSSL
Metabotropic glutamate receptor 5 (Rattus norvegicus), sequence (P31424 21-1203 limits assumed): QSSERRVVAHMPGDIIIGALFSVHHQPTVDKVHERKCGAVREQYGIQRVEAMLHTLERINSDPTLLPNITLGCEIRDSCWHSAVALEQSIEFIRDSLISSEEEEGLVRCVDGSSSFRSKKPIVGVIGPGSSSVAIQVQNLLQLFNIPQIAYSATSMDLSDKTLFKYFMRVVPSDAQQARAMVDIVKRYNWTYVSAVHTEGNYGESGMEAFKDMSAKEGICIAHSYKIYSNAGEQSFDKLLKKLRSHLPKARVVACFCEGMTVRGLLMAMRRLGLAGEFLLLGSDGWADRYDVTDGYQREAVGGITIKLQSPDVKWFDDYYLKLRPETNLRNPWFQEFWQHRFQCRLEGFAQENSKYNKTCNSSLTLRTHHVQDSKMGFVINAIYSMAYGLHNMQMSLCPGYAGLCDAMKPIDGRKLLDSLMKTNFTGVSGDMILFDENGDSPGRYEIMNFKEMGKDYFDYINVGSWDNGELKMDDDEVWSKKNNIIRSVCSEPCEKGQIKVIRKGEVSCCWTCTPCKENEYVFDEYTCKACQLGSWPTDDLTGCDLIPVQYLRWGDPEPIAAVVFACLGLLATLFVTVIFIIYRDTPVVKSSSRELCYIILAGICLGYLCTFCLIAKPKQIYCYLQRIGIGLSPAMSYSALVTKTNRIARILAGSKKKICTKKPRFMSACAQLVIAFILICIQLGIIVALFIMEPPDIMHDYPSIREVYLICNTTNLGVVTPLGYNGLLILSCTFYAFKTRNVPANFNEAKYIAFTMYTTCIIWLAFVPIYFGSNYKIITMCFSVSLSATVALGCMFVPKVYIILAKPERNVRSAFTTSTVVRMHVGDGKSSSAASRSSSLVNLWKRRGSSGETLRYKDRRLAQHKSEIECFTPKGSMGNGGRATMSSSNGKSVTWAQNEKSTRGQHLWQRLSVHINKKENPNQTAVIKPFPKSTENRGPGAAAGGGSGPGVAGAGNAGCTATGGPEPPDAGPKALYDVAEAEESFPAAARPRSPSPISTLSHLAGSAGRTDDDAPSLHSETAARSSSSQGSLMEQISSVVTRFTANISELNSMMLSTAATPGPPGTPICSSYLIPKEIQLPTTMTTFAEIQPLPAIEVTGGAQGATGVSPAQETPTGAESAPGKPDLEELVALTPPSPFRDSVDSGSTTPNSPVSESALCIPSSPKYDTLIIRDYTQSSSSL

O=C(Nc1ccc(N2C(=O)[C@@H]3[C@H](C2=O)[C@@H]2C=C[C@H]3C2)c(Cl)c1)c1ccccn1 (mixture of isomers)
Activity [1]: inactive | Activity [2]: inactive | Activity [3]: Active | Activity [4]: inactive | Activity [5]: 120% | Activity [6]: 64% | Activity [7]: inactive | Activity [8]: inactive | Activity [9]: inactive | Activity [10]: inactive | Activity [11]: inactive | Activity [12]: inactive | Activity [13]: inactive | Activity [14]: 45.8% | Activity [15]: inactive | Activity [16]: inactive | Activity [17]: inactive | Activity [18]: 122% | Activity [19]: 64.3% | Activity [20]: inactive | Activity [21]: inactive

Cl.O=C(Nc1ccc(N2C(=O)CC(c3ccccc3)C2=O)c(Cl)c1)c1ccccn1 (centres undefined)
Vdss [22]: 0.58 L/kg | F [23]: 8.3% | AUC [24]: 3225 ng·h/mL | half-life [25]: > 3 h | half-life [26]: > 3 h | t1/2 [27]: 5.48 h | AUC [28]: 2685 ng·h/mL | Cmax [29]: 553 ng/mL
